# Rows were chosen to be rich in hits. Some 2.1% of all compounds tested hit in one or more screens of this group.
# Hck-Nef inh – blocks Nef-activated human Hck kinase; P08631; Recombinant Hck-YEEI plus Nef, Z-Lyte FRET kinase assay; inhibition, % at 20 µM; 0.68% of 220,000 active; AID 463187;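 active means Hck-Nef kinase inhibition above about 50%, limit read from the data; inactive means inhibition below that limit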;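 further: 0% = DMSO with Hck plus Nef and 100% = Hck alone without Nef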
# Target sequence (P08631 whole entry, looked up): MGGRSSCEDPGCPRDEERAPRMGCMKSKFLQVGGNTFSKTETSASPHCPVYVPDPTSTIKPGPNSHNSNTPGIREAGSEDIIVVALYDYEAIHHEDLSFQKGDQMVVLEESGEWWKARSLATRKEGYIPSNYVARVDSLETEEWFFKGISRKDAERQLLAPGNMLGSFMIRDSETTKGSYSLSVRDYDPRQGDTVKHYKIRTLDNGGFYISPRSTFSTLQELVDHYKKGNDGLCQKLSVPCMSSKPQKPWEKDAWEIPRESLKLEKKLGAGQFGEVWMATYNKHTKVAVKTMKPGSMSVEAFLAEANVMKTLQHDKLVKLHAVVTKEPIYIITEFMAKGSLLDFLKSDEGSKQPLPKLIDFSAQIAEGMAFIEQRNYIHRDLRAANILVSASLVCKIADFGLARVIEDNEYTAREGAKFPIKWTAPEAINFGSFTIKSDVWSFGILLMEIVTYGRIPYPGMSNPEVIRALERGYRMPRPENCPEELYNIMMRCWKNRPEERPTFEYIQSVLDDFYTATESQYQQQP
# Runt-CBFb FRET – blocks binding of human RUNX1 Runt domain to CBFb. inhibition, % at 20 µM. 0.46% of 220,000 active. Cerulean-Runt/Venus-CBFb FRET ratio 530/480, 1 h. AID 1496;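 active means inhibition over about 50% at 20 µM in the single-dose screen, limit read from the data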;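 further: 0% = DMSO wells and 100% = excess unlabeled CBFb competitor control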
#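 Measured by: fluorescence energy transfer, 422 nm excitation, 530/480 nm emission; test system: Cerulean-tagged RUNX1 Runt domain (FRET donor) fusion protein; buffer or medium: Tris pH 7.5 buffer with BSA; compound: one dose, 20 µM compound, 1% DMSO; times: two 1 h room-temperature incubations shielded from light; benchmarks: unlabeled CBFb 5 µM, positive control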
# Runt-SMMHC FRET – inhibitors of human RUNX1 Runt domain binding to CBFb-SMMHC. Cerulean-Runt/Venus-CBFb-SMMHC FRET ratio 530/480, 1 h. inhibition, % at 20 µM. 0.74% of 220,000 active. AID 1434. Q01196+Q13951;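 active means mean inhibition across duplicate retests at 20 µM reaching about 50%, limit read from the data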;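 further: 0% = DMSO wells and 100% = wells with excess untagged CBFb-SMMHC; inhibitors lower the FRET ratio by blocking Runt binding to CBFb-SMMHC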
# pCIP destab – lowers stability of the mouse p/CIP coactivator protein; Q05BA5; F442A p/CIP-EGFP cells, EGFP fluorescence, 16 h; 0.01% of 290,000 active; AID 1984; decrease of EGFP signal, % at 10 µM;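 active means EGFP signal decrease of at least 30% at 10 µM or well 3 SD below plate mean, unless failing retest; inactive means the rest, including hits failing retest or dose response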
# RanGTP-Imp inh – disruptors of Ran-importin-beta complex formation – biochemical, FRET, CFP-Ran, YFP-importin-beta, homogeneous, primary screen; inhibition, % (concentration not given with the values); 1.1% of 300,000 active; cell-free CFP-Ran/YFP-importin-beta FRET ratio;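 active means more than half of the replicate wells show a fall in the fluorescence ratio signal beyond about 16%, limit read from the data, passing the limit was not always enough; inconclusive means exactly half of the replicate wells pass the set limit; inactive means fewer than half of replicates pass the limit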;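 further: 0% = DMSO wells and 100% = Ran loaded with GDP instead of GTP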
# DSG3 Ab inh – blocks pemphigus antibody binding to human desmoglein-3; P32926; binding (percent of control), % at 10 µM; 0.48% of 310,000 active; DSG3-coupled beads, scFv-anti-DSG3-GFP binding, flow cytometry; active compounds read low;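 active means binding more than 3 SD below its plate's average and above zero; inconclusive means below that plate limit but binding exactly zero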;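 further: hits lower antibody fragment binding to DSG3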
# YIC FRET counter – counter-screen YIC FRET for RanGTP-importin-beta inhibitors; shares compounds with RanGTP-Imp inh; Purified YIC probe, intramolecular FRET ratio YFP/CFP; IC50, µM; 40% of 1,000 active;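 active means fitted half-maximal inhibitory concentration no more than tenfold above the top dose tested; inconclusive means flat fit with 30 to 70% activity, or poor fit; inactive means half-maximal concentration beyond tenfold above the top dose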
# Hck Nef conf – confirmation of Hck-Nef kinase inhibitors; calls only at 10 µM; AID 463188; shares compounds with Hck-Nef inh; Recombinant Hck-YEEI:Nef, Z-Lyte FRET kinase assay; 28% of 1,300 active;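 active means average inhibition of at least 50%, with Z-scores no higher than 3 in both the phospho-tyrosine peptide and fluorescence counterscreens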
# Starred values were filed as active, the others as inactive; i = inactive; u = inconclusive; x = not tested or not shown; + = active, no number.
SMILES,Hck-Nef inh,Runt-CBFb FRET,Runt-SMMHC FRET,pCIP destab,RanGTP-Imp inh,DSG3 Ab inh,YIC FRET counter,others
O=C1C(=O)N(Cc2cccs2)c2ccccc21,x,x,x,-18,4,114,x,
COc1ccccc1Nc1nnc(SCC(=O)c2c(N)n(C3CC3)c(=O)[nH]c2=O)s1,x,x,x,x,x,132,x,
Cc1c(NC(=O)CN2C(=O)C3C4C=CC(C4)C3C2=O)c(=O)n(-c2ccccc2)n1C (configuration not stated),0,12,34,-6,9,103,x,
COC(=O)C(C)Oc1ccc2c(c1)O/C(=C\c1ccco1)C2=O (configuration not stated),x,x,x,-2,21*,101,17*,
O=C(N/N=C/c1ccc(-c2ccccc2Cl)o1)c1ccccc1,-34,0,0,-2,21*,90,>50,
CNC(=O)c1cc2cccc(OC)c2oc1=O,3,-2,-2,-7,-1,107,x,
CC(=O)[C@@]1(O)[C@H](C)CC2C3CC=C4CC(OP(=O)(O)O)CC[C@]4(C)C3CC[C@@]21C (some centres not stated),x,x,x,4,1,104,x,
Cc1ccc(S(=O)(=O)Nc2nc3ccccc3nc2NCc2ccco2)cc1,2,12,36,-8,20*,98,13*,
COc1ccccc1C(=O)NC(=S)Nc1ccc(N2CCCC2)cc1,3,1,2,0,20*,101,>50,
COCCNC(=O)CCC1CCN(Cc2cccc(Oc3ccccc3)c2)CC1,x,x,x,7,4,107,x,
C1CCC(c2nn3c(-c4n[nH]c5c4CCC5)nnc3s2)CC1,3,-3,-1,2,0,97,x,
CCN(CC)C(=O)COc1c(-c2ccco2)oc2ccccc2c1=O,x,x,x,-10,-3,108,x,
COc1ccc(CCNC(=O)c2cc3c(=O)n4ccccc4nc3n(CC3CCCO3)c2=N)cc1OC (configuration not stated),x,x,x,-1,18*,97,27*,
CCCC(=O)Nc1nc(C)c(-c2csc(Nc3cc(OC)ccc3OC)n2)s1,0,10,-2,3,2,100,x,
COc1ccc(CN2CCN(c3nc4ccccc4s3)CC2)cc1,x,x,x,-10,-3,105,x,
CCOC(=O)N1CCN(S(=O)(=O)N2CCCC(C(=O)NCc3ccccc3OCC)C2)CC1 (configuration not stated),x,x,x,x,x,102,x,
Cn1c(=O)[nH]c2c(nc(-c3ccc(Cl)cc3)n2C)c1=O,x,x,x,-2,18*,108,32*,
COc1cc(OC)cc(-c2cc3nc(C)cc(N4CCN(C(=O)c5ccco5)CC4)n3n2)c1,2,12,26,-5,29*,x,3.7*,
CC1=NNC(=O)/C1=C\c1cn(-c2ccccc2)nc1-c1ccccc1,181*,0,-14,4,x,76,x,Hck Nef conf=+
CCOC(=O)c1[nH]c(=S)n(-c2ccccc2)c1C(=O)OCC,x,x,x,x,x,104,x,
NC(=O)c1ccc(F)cc1,0,x,x,x,17*,100,>50,
Cc1cc(C)c2c(c1)/C(=c1/sc3n(c1=O)CN(c1ccccc1)CN=3)C(=O)N2,54*,-2,0,2,54*,x,>50,Hck Nef conf=i
Cc1cc(N2CCOCC2)nc(N)n1,21,0,0,-5,3,113,x,
Nc1c(C(=O)NCc2ccccc2)c2nc3ccccc3nc2n1-c1ccc2c(c1)OCO2,27,-8,6,-8,35*,113,11*,
O=C(Cn1nnc2ccccc21)N/N=C\c1cccs1,2,-2,-2,-2,22*,97,>50,
SMILES,Hck-Nef inh,Runt-CBFb FRET,Runt-SMMHC FRET,pCIP destab,RanGTP-Imp inh,DSG3 Ab inh,YIC FRET counter,others
CSc1ccc(/C=C(/Sc2nnc(-c3ccccc3)o2)C(=O)O)cc1,23,-1,-6,-2,25*,x,41*,
Cc1cc(C)cc(NC(=O)c2ccc(CSc3nnc(C)s3)cc2)c1,101*,-6,-6,-8,4,102,x,Hck Nef conf=i
COc1ccc(-c2csc3ncnc(N4CCN(S(=O)(=O)c5cccs5)CC4)c23)cc1,x,x,x,x,0,101,x,
N#C/C(=C\c1ccc(O)c(Br)c1)C(=O)NCc1ccccc1,6,104*,134*,-16,43*,101,20*,
COc1ccc2c(c1)c1ncn(CCN3CCCC3)c(=O)c1n2C,-1,-1,5,-8,2,102,x,
Cc1cccc2cc(C#N)c(NCCCn3ccnc3)nc12,25,33,86*,6,35*,101,20*,
O=c1c2cc(NC(=S)N3CCC(N4CCCCC4)CC3)ccc2nc2n1CCCCC2,20,1,-3,11,23*,113,>50,
CC(Sc1nnnn1C)C(=O)Nc1cc(S(=O)(=O)N2CCCCC2)ccc1Cl (configuration not stated),x,x,x,x,x,105,x,
COc1ccc2cc(C(=O)N/N=C/c3sc4ccccc4c3O)ccc2c1,-9,-39,-175,-12,22*,109,i,
CC(C)CCNC(=O)C(c1ccco1)N(Cc1ccccc1)C(=O)c1snc(C(N)=O)c1N (configuration not stated),4,-4,6,-5,30*,107,>50,
O=C(NCCc1ccccc1Cl)C1CCC(=O)N(CC2CCCCC2)C1 (configuration not stated),x,x,x,2,1,93,x,
CC1(c2ccc(OC(F)F)cc2)NC(=O)N(CC(=O)Nc2cccc(S(N)(=O)=O)c2)C1=O (configuration not stated),13,2,3,-2,2,96,x,
COc1cc(/C(O)=C(\C#N)c2nc3ccccc3[nH]2)cc(OC)c1OC,x,x,x,-6,40*,122,7.4*,
CCN(CC)c1ccc(/C=N/NC(=O)c2c(Cl)cnn2C)c(O)c1,11,74*,83*,0,22*,x,4*,
COc1ccc(CCn2c(=N)c(C(=O)NCc3ccco3)cc3c(=O)n4ccccc4nc32)cc1OC,x,x,x,x,x,94,x,
CCOC(=O)CNC(=O)C1CCN(S(=O)(=O)c2ccc(-c3nn[nH]n3)cc2)CC1,x,x,x,-3,5,109,x,
